One may read the inhibition as the percentage by which the read-out fell short of the control.

Series [1] concerns Syrian golden hamster. Nature of the series: Induction of reverse cholestrol transport in high fat diet-induced dyslipidemia Syrian Golden hamster model assessed as decrease in CYP7A1 mRNA expression in liver at 100 mg/kg, po administered for 1 week by qRT-PCR analysis. The note with it: Mesocricetus auratus. It counts as functional, organism-based. (Real-time PCR tracks product formation cycle by cycle.)

Series [2] relates to 3T3-L1. Nature of the series: Anti-adipogenic activity in mouse differentiated 3T3L1 cells assessed as inhibition of adipogenesis at 20 uM after 20 mins by Oil Red O staining based assay. It counts as functional. Summed up: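 3T3-L1 preadipocytes given 20 µM compound with differentiation media. Oil red O stain (20 min) extracted, absorbance at 492 nm measured against MDI+ control, n=3, mean ± SD, Student t test.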

For series [3], the species on record is Homo sapiens. Nature of the series: Anti-adipogenic activity in human differentiated MSC assessed as reduction in lipid accumulation at 5 to 20 uM after 20 mins by Oil Red O staining based microscopic method. Format: functional. In short, it runs like this: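 C3H10T1/2 or hMSC adipocytes differentiated alongside 5, 10 or 20 µM compound in differentiation media, stained with Oil red O. Images taken by bright-field microscopy at 10x and 20x, representative of three independent experiments.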

For series [4], the system named is 3T3-L1. Put plainly: Cell cycle arrest in mouse 3T3L1 cells assessed as reduction in accumulation at S phase at 10 to 20 uM after 24 hrs by propidium iodide-staining based flow cytometry. It counts as functional. Summed up: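 Confluent 3T3-L1 preadipocytes given differentiation medium (0.5 mM IBMX, 5 µg/ml insulin, 250 nM dexamethasone) with 10 or 20 µM for 16 and 24 hr. Cells trypsinized, fixed in ice-cold 70% ethanol for 2 hr, stained with propidium iodide (40 µg/ml in RNase A buffer, 30 min, room temperature). Flow cytometry gave the fractions in G1, S and G2/M; three independent experiments.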

The species entered for series [5] is Mus musculus. Nature of the series: Activation of Wnt3a/beta-catenin in differentiated mouse 3T3L1 cells assessed as down-regulation of PPARgamma mRNA expression at 20 uM by qRT-PCR analysis. Summed up: (§1)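 3T3-L1 cells differentiated with IBMX/dexamethasone/insulin media with or without 20 µM compound over the differentiation period. RNA extracted with TRIZOL, 500 ng reverse-transcribed to cDNA, then quantitative real-time PCR. Three independent experiments run in triplicate, mean ± SD, one-way ANOVA with Bonferroni posttest.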

For series [6], the species on record is Mus musculus. Put plainly: Activation of Wnt3a/beta-catenin in mouse 3T3L1 cells assessed as down-regulation of AP2 mRNA expression at 20 uM by qRT-PCR analysis. Format: cell-based. In short, it runs like this:
as §1

Series [7] is filed under the species Mus musculus. Put plainly: Activation of Wnt3a/beta-catenin in mouse 3T3L1 cells assessed as increase in BMP2 mRNA expression at 20 uM by qRT-PCR analysis. It counts as cell-based. Summed up:
as §1

Series [8] deals with 3T3-L1. Put plainly: Induction of Wnt10a mRNA expression in mouse 3T3L1 cells at 20 uM by qRT-PCR analysis. It counts as functional, cell-based. Summed up: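 3T3-L1 cells induced with MDI differentiation medium with or without 20 µM. RNA isolated with TRIzol and 500 ng reverse-transcribed to cDNA for real-time PCR. n=3 with triplicates, mean ± SD; one-way ANOVA with Bonferroni post-test.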

The species entered for series [9] is Mus musculus. Put plainly: Activation of Wnt3a/beta-catenin in mouse 3T3L1 cells assessed as down-regulation of cyclinD1 expression at 20 uM after 16 to 24 hrs in presence of FH353 by Western blot analysis. It counts as cell-based. In short, it runs like this: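 Confluent 3T3-L1 cells given differentiation media (IBMX/insulin/dexamethasone) with 20 µM compound, with or without the β-catenin/TCF inhibitor FH353 (10 µM). Proteins isolated at 16 and 24 h and Western blotted after SDS-PAGE and nitrocellulose transfer. Blocking in 5% milk/TBS-T, primary antibody overnight at 4 °C, chemiluminescent detection, β-actin control, three independent experiments.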

Series [10] has as its system Syrian golden hamster. Nature of the series: Anti-dyslipidemic activity in high fat diet-induced dyslipidemia Syrian Golden hamster model assessed as reduction in serum triglycerides levels at 100 mg/kg, po administered for 1 week followed by overnight fasting post last dose by clinical bio-analyzer analysis. It counts as functional, organism-based. The note with it: Mesocricetus auratus. Summed up:
(§2)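 Male Syrian Golden hamsters (8-10 weeks, 100-120 g), 4 per group, given 45% kCal high fat diet for 4 days, then HFD plus oral dosing in 0.5% w/v NaCMC for one week. After an overnight fast, blood was taken from the retro-orbital plexus under anesthesia and serum was analysed on a clinical bio-analyzer. Mean ± SEM; one-way ANOVA with Bonferroni post-test.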

The test system of series [11] is Syrian golden hamster. Nature of the series: Anti-dyslipidemic activity in high fat diet-induced dyslipidemia Syrian Golden hamster model assessed as reduction in serum LDL levels at 100 mg/kg, po administered for 1 week followed by overnight fasting post last dose by clinical bio-analyzer analysis. To be noted: Mesocricetus auratus. It counts as functional, organism-based. In short, it runs like this: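 Male Syrian golden hamsters (8–10 wk, 100–120 g), 4 per group, given 45% kcal HFD for 4 days, then 100 mg/kg p.o. in 0.5% NaCMC daily for one week alongside HFD. Blood taken from retro-orbital plexus after overnight fast. TG, HDL, LDL, ALT, AST measured on a clinical bio-analyzer and NEFA by kit. Mean ± SEM, one-way ANOVA with Bonferroni.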

In series [12] the test system is Syrian golden hamster. Put plainly: Effect on serum HDL level in high fat diet-induced dyslipidemia Syrian Golden hamster model at 100 mg/kg, po administered for 1 week followed by overnight fasting post last dose by clinical bio-analyzer analysis. Format: ADME, organism-based, Mesocricetus auratus. The note with it: in vivo, 168 h. Summed up: as §2
The test system of series [13] is Syrian golden hamster. Nature of the series: Anti-adipogenic activity in high fat diet-induced dyslipidemia Syrian Golden hamster model assessed as increase in beta-catenin levels in eWAT at 100 mg/kg, po administered for 1 week by Western blot analysis. It counts as functional, organism-based. To be noted: Mesocricetus auratus. Summed up:
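Male Syrian golden hamsters (8–10 wk, 100–120 g) fed 45% kcal HFD for 4 days, then dosed orally at 100 mg/kg in 0.5% NaCMC for one week, n=4 per group. Fenofibrate 100 mg/kg p.o. used as positive control. Epididymal WAT proteins Western blotted, three independent experiments.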

In series [14] the test system is Syrian golden hamster. Nature of the series: Induction of reverse cholestrol transport in high fat diet-induced dyslipidemia Syrian Golden hamster model assessed as increase in PPARalpha mRNA expression in liver at 100 mg/kg, po administered for 1 week by qRT-PCR analysis. To be noted: Mesocricetus auratus. Format: functional, organism-based.
The species named for series [15] is Mus musculus. Nature of the series: Activation of Wnt3a/beta-catenin in differentiated mouse 3T3L1 cells assessed as down-regulation of AP2 protein expression at 20 uM after 16 to 24 hrs by Western blot analysis. In short, it runs like this:
(§3)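 3T3-L1 preadipocytes grown to confluence in high-glucose DMEM/10% FBS, then given differentiation media (0.5 mM IBMX, 5 µg/ml insulin, 250 nM dexamethasone) with or without 20 µM compound. Protein isolated at set time points, lysed with protease/phosphatase inhibitors, BCA-quantified, resolved by 8–12% SDS-PAGE, immunoblotted with ECL detection. β-actin loading control, densitometry normalized to actin, n=3.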
On the technique in general: A western blot detects proteins with antibodies after separation by electrophoresis.

For series [16], the species on record is Mus musculus. Nature of the series: Activation of Wnt3a/beta-catenin in differentiated mouse 3T3L1 cells assessed as upregulation of phosphorylated LRP6 expression at 20 uM after 16 to 24 hrs by Western blot analysis. Summed up: as §3
Series [17] concerns 3T3-L1. Nature of the series: Anti-adipogenic activity in mouse 3T3L1 pre-adipocytes in differentiation media assessed as reduction in lipid accumulation at 20 uM after 20 mins in presence of beta-catenin/TCF complex inhibitor FH353 by Oil Red O absorbance method. Format: functional, cell-based. In short, it runs like this:
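3T3-L1 cells differentiated with 20 µM compound with or without FH353 (10 µM) in differentiation media. Oil red O extracted and absorbance read at 492 nm, n=3, mean ± SD, Student t test.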

Active and inactive are the calls of the source. No cut-off for these calls is given here.

For the molecule `Cc1ccc(S(=O)(=O)N(Cc2cn(Cc3cccc(F)c3F)nn2)Cc2cn(S(=O)(=O)c3ccc(C)cc3)c3ccccc23)cc1`, the result in [1], in series [3], in [5], in [6], in series [7] and in [10] was Active. For the same molecule, the result in series [11], in series [13], in series [14], in series [15] and in [16] was Active. Moreover, the inhibition at 20 µM in [2] came to 71.5%. The result in [4], in [8], in [9] and in series [17] was inactive. In addition, the Activity result in series [12] was “Non-Toxic”.

(Values after ChEMBL document CHEMBL4138193, “Novel indole and triazole based hybrid molecules exhibit potent anti-adipogenic and antidyslipidemic activity by activating Wnt3a/β-catenin pathway” (Eur J Med Chem, 2018).)
